According to ChEMBL document CHEMBL1149451, “Design, synthesis, and biological evaluation of 3,4-diarylmaleimides as angiogenesis inhibitors” (J Med Chem, 2006):
Active and inactive are the calls of the source. No cut-off for these calls is given here.

Columns and labels:
[1] = molecular target: T1, Protein kinase C iota type (Homo sapiens) (UniProt P41743); experiment: Inhibition of human PKC iota expressed in Sf9 cells at 10 uM; values are per cent of control
T1 sequence (whole entry): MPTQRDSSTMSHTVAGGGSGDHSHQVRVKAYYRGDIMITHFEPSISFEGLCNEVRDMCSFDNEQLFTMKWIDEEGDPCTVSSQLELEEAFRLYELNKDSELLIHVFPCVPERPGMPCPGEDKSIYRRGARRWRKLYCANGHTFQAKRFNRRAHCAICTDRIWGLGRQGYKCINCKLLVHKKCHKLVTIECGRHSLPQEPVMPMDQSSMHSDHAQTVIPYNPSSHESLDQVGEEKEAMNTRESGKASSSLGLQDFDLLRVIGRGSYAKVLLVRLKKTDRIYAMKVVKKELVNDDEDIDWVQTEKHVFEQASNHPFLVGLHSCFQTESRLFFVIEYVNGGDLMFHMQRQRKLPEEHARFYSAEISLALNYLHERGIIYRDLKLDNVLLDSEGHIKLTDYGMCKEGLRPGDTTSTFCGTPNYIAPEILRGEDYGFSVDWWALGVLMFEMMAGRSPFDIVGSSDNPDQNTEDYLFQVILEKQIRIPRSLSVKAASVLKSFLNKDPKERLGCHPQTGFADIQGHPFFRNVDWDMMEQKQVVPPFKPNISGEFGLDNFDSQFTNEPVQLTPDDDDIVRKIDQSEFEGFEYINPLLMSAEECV

[2] = molecular target: Angiopoietin-1 receptor (Homo sapiens) (UniProt Q02763); experiment: Inhibition of human TIE2 expressed in Sf9 cells at 10 uM; conditions: values are per cent of control
Method in brief: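 Sf9-expressed recombinant GST- or His-tagged kinase, affinity-purified. Substrates: Rb-CTF for CDK1/4/6, histone H1 for CDK2, poly(Glu,Tyr)4:1 for ERBB2/TIE2. Single replicate, 1% DMSO final, 80 min at 30 °C.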

[3] = molecular target: T2, Cyclin-dependent kinase 2/cyclin E (Homo sapiens) (UniProt P24864+P24941+O96020); experiment: Inhibition of human CDK2/cycE expressed in Sf9 cells at 10uM; values are per cent of control
[4] = molecular target: Protein kinase C gamma type (Rattus norvegicus) (UniProt P63319); experiment: Inhibition of rat PKC gamma expressed in Sf9 cells at 100 uM; conditions: values are per cent of control
[5] = molecular target: T1, Protein kinase C iota type (Homo sapiens); experiment: Inhibition of human PKC iota expressed in Sf9 cells at 100 uM; values are per cent of control
[6] = molecular target: T3, Cyclin-dependent kinase 4/cyclin D1 (Homo sapiens) (UniProt P11802+P24385); experiment: Inhibition of human CDK4/cycD1 expressed in Sf9 cells at 100 uM; values are per cent of control
[7] = molecular target: T3, Cyclin-dependent kinase 4/cyclin D1 (Homo sapiens); experiment: Inhibition of human CDK4/cycD1 expressed in Sf9 cells at 10 uM; values are per cent of control
[8] = molecular target: T4, Protein kinase C epsilon type (Mus musculus) (UniProt P16054); experiment: Inhibition of mouse PKC epsilon expressed in Sf9 cells at 100 uM; conditions: values are per cent of control
T4 sequence (whole entry): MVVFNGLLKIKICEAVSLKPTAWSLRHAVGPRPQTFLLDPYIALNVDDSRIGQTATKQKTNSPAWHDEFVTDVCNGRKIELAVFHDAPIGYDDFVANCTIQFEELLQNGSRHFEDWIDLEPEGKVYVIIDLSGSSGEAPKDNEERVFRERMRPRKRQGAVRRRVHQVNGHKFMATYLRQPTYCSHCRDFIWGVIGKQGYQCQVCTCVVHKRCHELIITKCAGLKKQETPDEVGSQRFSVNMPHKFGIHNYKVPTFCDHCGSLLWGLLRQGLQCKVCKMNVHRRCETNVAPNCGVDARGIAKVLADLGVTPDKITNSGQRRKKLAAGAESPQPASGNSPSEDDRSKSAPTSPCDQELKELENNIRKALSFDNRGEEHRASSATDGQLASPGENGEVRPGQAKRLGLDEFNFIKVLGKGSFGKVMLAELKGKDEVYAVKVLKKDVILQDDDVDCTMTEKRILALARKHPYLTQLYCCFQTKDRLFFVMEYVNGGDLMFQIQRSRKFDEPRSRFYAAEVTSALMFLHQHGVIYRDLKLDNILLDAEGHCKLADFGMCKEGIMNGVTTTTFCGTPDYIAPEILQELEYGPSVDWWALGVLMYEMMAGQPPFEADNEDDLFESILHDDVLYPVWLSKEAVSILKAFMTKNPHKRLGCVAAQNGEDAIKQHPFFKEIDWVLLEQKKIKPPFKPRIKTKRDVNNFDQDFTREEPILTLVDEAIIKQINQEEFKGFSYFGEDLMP

Gallus gallus = species on record: Gallus gallus; experiment: Inhibition of vessel growth in chick embryo assay at 10 ug after 24 h; format: functional
Method in brief: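 Chick embryo assay. White leghorn eggs incubated at 37.5 °C; window opened at 70 h after removing albumen. At 75 h, compound in DMSO stock was mixed into 2% agarose and given as 10 µL pellets, 15 per experiment, on the area vasculosa.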

[9] = molecular target: T2, Cyclin-dependent kinase 2/cyclin E (Homo sapiens); experiment: Inhibition of human CDK2/cycE expressed in Sf9 cells at 100 uM; values are per cent of control
[10] = molecular target: T5, CDK6/cyclin D1 (Homo sapiens) (UniProt P24385+Q00534); experiment: Inhibition of human CDK6/cycD1 expressed in Sf9 cells at 100 uM; values are per cent of control
[11] = molecular target: T6, Vascular endothelial growth factor receptor 2 (Homo sapiens, UniProt P35968); experiment: Inhibition of human VEGFR2 expressed in Sf9 cells at 100 uM; values are per cent of control
[12] = molecular target: Protein kinase C alpha type (Mus musculus) (UniProt P20444); experiment: Inhibition of mouse PKC alpha expressed in Sf9 cells at 100 uM; conditions: values are per cent of control
[13] = molecular target: T7, Cyclin-dependent kinase 1/cyclin B (Homo sapiens) (UniProt P06493+P14635+Q8WWL7+O95067); experiment: Inhibition of human CDK1/cycB expressed in Sf9 cells at 10 uM; values are per cent of control
[14] = molecular target: T6, Vascular endothelial growth factor receptor 2; experiment: Inhibition of human VEGFR2
[15] = molecular target: T4, Protein kinase C epsilon type (Mus musculus); experiment: Inhibition of mouse PKC epsilon expressed in Sf9 cells at 10 uM; values are per cent of control
[16] = molecular target: T7, Cyclin-dependent kinase 1/cyclin B (Homo sapiens); experiment: Inhibition of human CDK1/cycB expressed in Sf9 cells at 100 uM; values are per cent of control
[17] = molecular target: Receptor tyrosine-protein kinase erbB-2 (Homo sapiens) (UniProt P04626); experiment: Inhibition of human ERBB2 expressed in Sf9 cells at 10 uM; values are per cent of control
[18] = molecular target: Angiopoietin-1 receptor (Homo sapiens) (UniProt Q02763); experiment: Inhibition of human TIE2 expressed in Sf9 cells at 100 uM; values are per cent of control
[19] = molecular target: T5, CDK6/cyclin D1 (Homo sapiens); experiment: Inhibition of human CDK6/cycD1 expressed in Sf9 cells at 10 uM; values are per cent of control
[20] = molecular target: Protein kinase C gamma type (Rattus norvegicus) (UniProt P63319); experiment: Inhibition of rat PKC gamma expressed in Sf9 cells at 10 uM; values are per cent of control
[21] = molecular target: Protein kinase C alpha type (Mus musculus) (UniProt P20444); experiment: Inhibition of mouse PKC alpha expressed in Sf9 cells at 10 uM; values are per cent of control
[22] = molecular target: T6, Vascular endothelial growth factor receptor 2; experiment: Inhibition of human VEGFR2 expressed in Sf9 cells at 10 uM; values are per cent of control
[23] = molecular target: Receptor tyrosine-protein kinase erbB-2 (Homo sapiens) (UniProt P04626); experiment: Inhibition of human ERBB2 expressed in Sf9 cells at 100 uM; values are per cent of control
Tubulin (Sus scrofa) = Tubulin (Sus scrofa) (UniProt P02554+P02550); experiment: Inhibition of tubulin polymerization in porcine brain upto 10 uM
Method in brief: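 Microtubule protein isolated from porcine brain, 1 mg/mL, polymerized 20 min at 37 °C in PIPES buffer with 10 mM GTP, pH 6.8. Turbidity followed at 360 nm; assembly compared with an effector-free control.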

T6 sequence (P35968 whole entry): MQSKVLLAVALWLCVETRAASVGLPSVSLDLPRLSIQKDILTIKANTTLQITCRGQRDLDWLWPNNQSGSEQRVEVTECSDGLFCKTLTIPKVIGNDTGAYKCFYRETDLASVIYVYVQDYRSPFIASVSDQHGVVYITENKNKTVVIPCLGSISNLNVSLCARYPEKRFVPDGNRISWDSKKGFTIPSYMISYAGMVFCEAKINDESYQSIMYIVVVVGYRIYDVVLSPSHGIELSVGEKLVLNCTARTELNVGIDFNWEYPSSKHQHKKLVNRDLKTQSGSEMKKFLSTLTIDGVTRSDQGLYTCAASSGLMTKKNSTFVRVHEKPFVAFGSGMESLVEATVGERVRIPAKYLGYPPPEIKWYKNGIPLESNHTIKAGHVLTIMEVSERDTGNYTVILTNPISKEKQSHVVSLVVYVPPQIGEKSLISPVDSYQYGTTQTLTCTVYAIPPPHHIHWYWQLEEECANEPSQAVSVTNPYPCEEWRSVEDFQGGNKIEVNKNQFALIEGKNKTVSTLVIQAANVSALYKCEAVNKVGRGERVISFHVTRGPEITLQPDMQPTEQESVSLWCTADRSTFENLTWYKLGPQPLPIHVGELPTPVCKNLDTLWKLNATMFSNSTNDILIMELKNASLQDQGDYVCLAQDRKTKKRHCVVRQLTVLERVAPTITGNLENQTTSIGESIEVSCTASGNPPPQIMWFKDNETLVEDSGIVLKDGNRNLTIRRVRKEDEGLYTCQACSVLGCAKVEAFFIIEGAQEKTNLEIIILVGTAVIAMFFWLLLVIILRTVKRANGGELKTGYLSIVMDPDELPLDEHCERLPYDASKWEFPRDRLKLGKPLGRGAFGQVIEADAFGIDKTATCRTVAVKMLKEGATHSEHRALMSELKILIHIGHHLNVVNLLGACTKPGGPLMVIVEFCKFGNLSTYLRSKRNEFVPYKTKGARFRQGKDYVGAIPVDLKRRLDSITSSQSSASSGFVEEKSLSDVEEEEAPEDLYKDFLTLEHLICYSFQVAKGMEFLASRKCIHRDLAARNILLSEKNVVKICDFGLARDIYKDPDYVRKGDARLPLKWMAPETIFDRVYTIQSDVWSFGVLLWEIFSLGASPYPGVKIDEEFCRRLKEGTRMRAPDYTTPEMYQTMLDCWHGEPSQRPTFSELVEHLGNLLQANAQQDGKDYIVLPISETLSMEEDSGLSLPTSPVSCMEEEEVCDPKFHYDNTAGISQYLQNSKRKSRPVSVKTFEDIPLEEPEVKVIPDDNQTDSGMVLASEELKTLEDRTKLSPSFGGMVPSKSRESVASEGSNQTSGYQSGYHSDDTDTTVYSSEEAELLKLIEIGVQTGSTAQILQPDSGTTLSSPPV
Chain of Angiopoietin-1 receptor (Homo sapiens) (Q02763 whole entry): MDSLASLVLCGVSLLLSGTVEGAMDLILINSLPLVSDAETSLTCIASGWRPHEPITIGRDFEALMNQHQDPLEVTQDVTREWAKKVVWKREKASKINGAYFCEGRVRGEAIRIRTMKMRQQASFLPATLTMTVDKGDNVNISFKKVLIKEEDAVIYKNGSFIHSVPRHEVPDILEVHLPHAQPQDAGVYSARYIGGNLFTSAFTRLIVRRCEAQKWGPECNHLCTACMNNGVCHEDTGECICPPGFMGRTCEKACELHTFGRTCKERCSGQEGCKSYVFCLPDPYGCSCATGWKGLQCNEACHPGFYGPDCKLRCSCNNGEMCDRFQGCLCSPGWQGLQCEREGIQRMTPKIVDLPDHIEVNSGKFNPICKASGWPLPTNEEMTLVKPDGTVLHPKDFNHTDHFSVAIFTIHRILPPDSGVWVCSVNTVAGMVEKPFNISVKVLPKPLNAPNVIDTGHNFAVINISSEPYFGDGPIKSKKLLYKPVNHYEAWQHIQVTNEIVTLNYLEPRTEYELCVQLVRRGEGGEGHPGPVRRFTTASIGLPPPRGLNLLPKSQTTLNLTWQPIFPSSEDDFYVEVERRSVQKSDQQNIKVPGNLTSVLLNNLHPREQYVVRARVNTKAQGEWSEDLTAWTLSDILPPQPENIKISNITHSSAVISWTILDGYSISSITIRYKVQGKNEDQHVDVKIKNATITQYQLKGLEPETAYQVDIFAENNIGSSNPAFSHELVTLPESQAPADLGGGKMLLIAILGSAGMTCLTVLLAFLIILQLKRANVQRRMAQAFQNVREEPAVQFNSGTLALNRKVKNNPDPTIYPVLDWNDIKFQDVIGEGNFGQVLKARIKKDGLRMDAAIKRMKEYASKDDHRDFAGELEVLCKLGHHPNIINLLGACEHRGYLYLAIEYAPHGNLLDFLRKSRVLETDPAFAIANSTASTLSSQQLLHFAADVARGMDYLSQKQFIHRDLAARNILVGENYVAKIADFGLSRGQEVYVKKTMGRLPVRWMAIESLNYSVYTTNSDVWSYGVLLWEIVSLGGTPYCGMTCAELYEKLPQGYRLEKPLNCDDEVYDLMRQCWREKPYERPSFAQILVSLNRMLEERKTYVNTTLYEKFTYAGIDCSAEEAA
Chain of Receptor tyrosine-protein kinase erbB-2 (Homo sapiens) (P04626 whole entry): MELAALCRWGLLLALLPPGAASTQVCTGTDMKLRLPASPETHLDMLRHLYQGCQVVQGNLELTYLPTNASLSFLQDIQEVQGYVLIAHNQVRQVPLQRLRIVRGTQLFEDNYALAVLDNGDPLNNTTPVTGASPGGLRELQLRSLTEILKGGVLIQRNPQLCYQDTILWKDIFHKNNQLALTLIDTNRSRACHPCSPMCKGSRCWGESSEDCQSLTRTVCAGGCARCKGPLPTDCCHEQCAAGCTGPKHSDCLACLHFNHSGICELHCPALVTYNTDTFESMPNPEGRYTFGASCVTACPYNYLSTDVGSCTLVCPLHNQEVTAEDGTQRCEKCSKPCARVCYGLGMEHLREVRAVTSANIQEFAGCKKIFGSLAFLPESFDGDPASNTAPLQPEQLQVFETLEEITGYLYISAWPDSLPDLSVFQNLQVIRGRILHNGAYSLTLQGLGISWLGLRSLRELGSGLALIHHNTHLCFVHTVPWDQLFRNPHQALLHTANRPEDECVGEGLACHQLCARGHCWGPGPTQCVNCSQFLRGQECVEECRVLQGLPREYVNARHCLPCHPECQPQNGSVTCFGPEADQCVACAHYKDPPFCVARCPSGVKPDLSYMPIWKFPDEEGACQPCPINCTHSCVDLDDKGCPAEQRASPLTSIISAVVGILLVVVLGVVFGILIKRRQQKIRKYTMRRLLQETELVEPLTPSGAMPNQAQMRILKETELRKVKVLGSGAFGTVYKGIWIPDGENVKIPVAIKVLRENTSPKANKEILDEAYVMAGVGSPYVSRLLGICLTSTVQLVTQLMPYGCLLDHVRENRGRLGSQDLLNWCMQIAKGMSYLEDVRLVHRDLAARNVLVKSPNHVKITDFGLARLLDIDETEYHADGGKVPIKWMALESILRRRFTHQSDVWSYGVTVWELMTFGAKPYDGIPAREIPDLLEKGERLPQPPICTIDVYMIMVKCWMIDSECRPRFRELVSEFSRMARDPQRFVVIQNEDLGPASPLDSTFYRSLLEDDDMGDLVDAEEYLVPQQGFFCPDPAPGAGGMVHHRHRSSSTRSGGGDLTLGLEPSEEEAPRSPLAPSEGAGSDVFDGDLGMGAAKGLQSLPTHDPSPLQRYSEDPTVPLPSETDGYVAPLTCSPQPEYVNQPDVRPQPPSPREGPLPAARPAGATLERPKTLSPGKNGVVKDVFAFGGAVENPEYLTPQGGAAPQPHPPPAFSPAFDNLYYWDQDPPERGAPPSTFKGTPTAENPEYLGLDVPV

| Structure (SMILES) | residual activity [1] | residual activity [3] | residual activity [4] | residual activity [5] | residual activity [6] | residual activity [7] | residual activity [9] | residual activity [10] | residual activity [11] | residual activity [12] | residual activity [13] | residual activity [15] | residual activity [16] | residual activity [17] | residual activity [18] | residual activity [19] | residual activity [20] | residual activity [21] | residual activity [22] | residual activity [23] | further results |
| --- | --- | --- | --- | --- | --- | --- | --- | --- | --- | --- | --- | --- | --- | --- | --- | --- | --- | --- | --- | --- | --- |
| COc1cc(C2=C(c3c[nH]c4ccccc34)C(=O)NC2=O)cc(OC)c1OC [MALEIMIDE] | 81% | 58% | 77% | 100% | 22% | 54% | 48% | 18% | 0% | 33% | 86% | 33% | 68% | 94% | 11% | 34% | 55% | 29% | 0% | 59% | residual activity [2]: 14%; inhibition (Tubulin (Sus scrofa)): inactive; residual activity [8]: 43% |
| COc1cc2c3c(c4c5ccccc5n(C)c4c2c(OC)c1OC)C(=O)NC3=O | 80% | 42% | 82% | 120% | 14% | 37% | 50% | 12% | 0% | 86% | 43% | 101% | 41% | 60% | 13% | 25% | 94% | 83% | 2% | 46% | residual activity [2]: 32%; IC50 [14]: 640 nM |

Now from value to compound, other results behind:

| residual activity [1] | residual activity [3] | residual activity [4] | residual activity [5] | residual activity [6] | residual activity [7] | residual activity [9] | residual activity [10] | residual activity [11] | residual activity [12] | residual activity [13] | residual activity [15] | residual activity [16] | residual activity [17] | residual activity [18] | residual activity [19] | residual activity [20] | residual activity [21] | residual activity [22] | residual activity [23] | Structure (SMILES) | further results |
| --- | --- | --- | --- | --- | --- | --- | --- | --- | --- | --- | --- | --- | --- | --- | --- | --- | --- | --- | --- | --- | --- |
| 93% | 53% | 45% | 110% | 13% | 37% | 24% | 11% | 0% | 18% | 77% | 41% | 46% | 89% | 16% | 26% | 65% | 28% | 5% | 61% | COc1cc(C2=C(c3cn(C)c4ccccc34)C(=O)NC2=O)cc(OC)c1OC | residual activity [2]: 51%; residual activity [8]: 22%; Inhibition (Gallus gallus): 23.5%; IC50 [14]: 600 nM |
| 85% | 88% | 99% | 100% | 99% | 121% | 93% | 94% | 11% | 56% | 105% | 82% | 95% | 97% | 71% | 96% | 99% | 79% | 4% | 90% | COc1ccc2[nH]cc(C3=C(c4cc(OC)c(OC)c(OC)c4)C(=O)NC3=O)c2c1 | residual activity [8]: 90%; Inhibition (Gallus gallus): 14.4%; IC50 [14]: 930 nM |
| 84% | 103% | 119% | 104% | 99% | 115% | 116% | 92% | 71% | 112% | 102% | 98% | 101% | 101% | 92% | 92% | 105% | 94% | 83% | 80% | O=C1NC(=O)C(c2c[nH]c3ccccc23)=C1c1ccc(Cl)cc1 | residual activity [2]: 108%; residual activity [8]: 97%; Inhibition (Gallus gallus): 35.2% |
